Converted amounts (≈) assume the structure as drawn. The source made the active and inactive calls. No cut-off for these calls is given here.
Columns and labels:
Escherichia coli [1] = experiment: Antibacterial activity against Escherichia coli assessed as inhibition of bacterial growth measured after 16 to 20 hrs by two-fold serial microbroth dilution method; type: functional; conditions: time 16-20 hrs
Summary of the method: (§1)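 Broth microdilution in LB and M9 medium. Inoculum adjusted to about 5 × 10⁵ cells/ml. Compound diluted twofold serially in microplate wells, then plates covered and incubated at 37 °C with shaking. Growth read as OD600. MIC taken as the lowest concentration giving no growth after 16–20 h.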

[2] = Cytotoxicity against human HEK293 cells assessed as reduction in cell viability measured after 28 hrs by PrestoBlue reagent based fluorescence analysis
Summary of the method: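 HEK293 cells seeded at 25*10³ per well in DMEM with 10% FBS, 2 mM L-Glu and 50 µg/ml gentamicin. Cells held 24 h at 37 °C, 5% CO2 before compound was added (final DMSO 0.1%), then incubated 28 h. Viability read by PrestoBlue fluorescence at 590 nm, expressed relative to 0.1% DMSO control (100%). CC50 derived by curve fitting.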

Escherichia coli [3] = experiment: Antibacterial activity against ampicillin/cefotaxime/tetracycline/ceftriaxone-resistant Escherichia coli mx7 assessed as inhibition of bacterial growth measured after 16 to 20 hrs by two-fold serial microbroth dilution method; type: functional, organism-based; conditions: time 16-20 hrs
Summary of the method: (§2)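 Broth microdilution MIC in LB and M9 medium. Inoculum adjusted to about 5 × 10⁵ cells/ml. Compound serially diluted twofold. Plates covered and incubated at 37 °C with shaking. OD600 read; MIC taken as the lowest concentration giving no growth after 16–20 h.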

Enterobacter cloacae = experiment: Antibacterial activity against ampicillin/cefotaxime/tetracycline/ceftriaxone-resistant Enterobacter cloacae O3 assessed as inhibition of bacterial growth measured after 16 to 20 hrs by two-fold serial microbroth dilution method; type: functional, organism-based; conditions: time 16-20 hrs; summary of the method: as §2
Morganella morganii = experiment: Antibacterial activity against Morganella morganii R36 assessed as inhibition of bacterial growth measured after 16 to 20 hrs by two-fold serial microbroth dilution method; type: functional, organism-based; conditions: time 16-20 hrs; summary of the method: as §1
Pseudomonas aeruginosa [4] = experiment: Antibacterial activity against Pseudomonas aeruginosa R42 assessed as inhibition of bacterial growth measured after 16 to 20 hrs by two-fold serial microbroth dilution method; type: functional, organism-based; conditions: time 16-20 hrs; summary of the method: as §1
Klebsiella pneumoniae = experiment: Antibacterial activity against ampicillin/fosfomycin-resistant Klebsiella pneumonia 181210171-2 assessed as inhibition of bacterial growth measured after 16 to 20 hrs by two-fold serial microbroth dilution method; type: functional, organism-based; conditions: time 16-20 hrs; summary of the method: as §2
Enterobacter = experiment: Antibacterial activity against Enterobacter sp. O54 assessed as inhibition of bacterial growth measured after 16 to 20 hrs by two-fold serial microbroth dilution method; type: functional, organism-based; conditions: time 16-20 hrs; summary of the method: as §1
Proteus sp. = experiment: Antibacterial activity against ampicillin/cefotaxime/tetracycline/ceftriaxone/fosfomycin-resistant Proteus sp. O14 assessed as inhibition of bacterial growth measured after 16 to 20 hrs by two-fold serial microbroth dilution method; type: functional, organism-based; conditions: time 16-20 hrs; summary of the method: as §2
Citrobacter koseri = experiment: Antibacterial activity against Citrobacter koseri R38 assessed as inhibition of bacterial growth measured after 16 to 20 hrs by two-fold serial microbroth dilution method; type: functional, organism-based; conditions: time 16-20 hrs; summary of the method: as §1
Pseudomonas aeruginosa [5] = experiment: Antibacterial activity against ampicillin/cefotaxime-resistant Pseudomonas aeruginosa ATCC 27853 assessed as inhibition of bacterial growth measured after 16 to 20 hrs by two-fold serial microbroth dilution method; type: functional, organism-based; conditions: time 16-20 hrs; summary of the method: as §2
Hafnia alvei = experiment: Antibacterial activity against Ampicillin resistant Hafnia alvei O31 assessed as inhibition of bacterial growth measured after 16 to 20 hrs by two-fold serial microbroth dilution method; type: functional, organism-based; conditions: time 16-20 hrs; summary of the method: as §2
Proteus vulgaris = experiment: Antibacterial activity against Proteus vulgaris O41 assessed as inhibition of bacterial growth measured after 16 to 20 hrs by two-fold serial microbroth dilution method; type: functional, organism-based; conditions: time 16-20 hrs; summary of the method: as §1
Candida albicans = experiment: Antibacterial activity against ampicillin/cefotaxime/tetracycline/ceftriaxone/fosfomycin-resistant Candida albicans 181210169-1 assessed as inhibition of fungal growth measured after 16 to 20 hrs by two-fold serial microbroth dilution method; type: functional, organism-based; conditions: time 16-20 hrs; summary of the method: as §2
Klebsiella aerogenes = experiment: Antibacterial activity against Enterobacter aerogenes R41 assessed as inhibition of bacterial growth measured after 16 to 20 hrs by two-fold serial microbroth dilution method; type: functional, organism-based; conditions: time 16-20 hrs; summary of the method: as §1
Klebsiella oxytoca = experiment: Antibacterial activity against Klebsiella oxytoca R48 assessed as inhibition of bacterial growth measured after 16 to 20 hrs by two-fold serial microbroth dilution method; type: functional, organism-based; conditions: time 16-20 hrs; summary of the method: as §1
Staphylococcus aureus = experiment: Antibacterial activity against Fosfomycin resistant Staphylococcus aureus ATCC USA 206 assessed as inhibition of bacterial growth measured after 16 to 20 hrs by two-fold serial microbroth dilution method; type: functional, organism-based; conditions: time 16-20 hrs; summary of the method: as §2
Bacillus subtilis = experiment: Antibacterial activity against Bacillus subtilis 3HM assessed as inhibition of bacterial growth measured after 16 to 20 hrs by two-fold serial microbroth dilution method; type: functional, organism-based; conditions: time 16-20 hrs; summary of the method: as §1
Escherichia coli [6] = experiment: Antibacterial activity against Escherichia coli ATCC25922 assessed as inhibition of bacterial growth measured after 16 to 20 hrs by two-fold serial microbroth dilution method; type: functional, organism-based; conditions: ATCC 25922, time 16-20 hrs; summary of the method: as §1
Aeromonas = experiment: Antibacterial activity against Aeromonas sp. O9 assessed as inhibition of bacterial growth measured after 16 to 20 hrs by two-fold serial microbroth dilution method; type: functional, organism-based; conditions: time 16-20 hrs; summary of the method: as §1

Structure (SMILES)	MIC (Escherichia coli [1])	CC50 at 28 h [2]	Activity (Escherichia coli [3])	Activity (Enterobacter cloacae)	Activity (Morganella morganii)	Activity (Pseudomonas aeruginosa [4])	Activity (Klebsiella pneumoniae)	Activity (Enterobacter)	Activity (Proteus sp.)	Activity (Citrobacter koseri)	Activity (Pseudomonas aeruginosa [5])	Activity (Hafnia alvei)	Activity (Proteus vulgaris)	Activity (Candida albicans)	Activity (Klebsiella aerogenes)	Activity (Klebsiella oxytoca)	Activity (Staphylococcus aureus)	Activity (Bacillus subtilis)	Activity (Escherichia coli [6])	Activity (Aeromonas)
COc1c2c(cc3c1C(CC(=O)c1c(O)n(C)c(=S)n(C)c1=O)N(C)CC3)OCO2 (stereo not given)	115 µM (≈ 50 µg/mL)	> 100 µM	inactive	inactive	inactive	inactive	inactive	Active	inactive	inactive	inactive	inactive	inactive	Active	inactive	inactive	Active	Active	inactive	inactive
CCOc1ccc(/C=C/C(=O)CC2c3c(cc4c(c3OC)OCO4)CC[N+]2(C)C)cc1 (stereo not given)	90.7 µM	17.8 µM	inactive	inactive	inactive	inactive	inactive	inactive	inactive	inactive	inactive	inactive	Active	inactive	inactive	inactive	Active	inactive	inactive	inactive
COc1c2c(cc3c1C(CC(=O)c1ccc(CC(C)C)cc1)[N+](C)(C)CC3)OCO2 (stereo not given)	23.3 µM	13.3 µM	Active	Active	Active	Active	Active	Active	Active	Active	inactive	Active	Active	Active	Active	Active	Active	Active	Active	Active
COc1c2c(cc3c1C(CC(=O)/C=C/C1CC=C(C)CC1C)[N+](C)(C)CC3)OCO2 (stereo not given)	46.3 µM	10.4 µM	Active	inactive	Active	inactive	inactive	inactive	inactive	inactive	inactive	inactive	inactive	Active	inactive	inactive	Active	Active	Active	inactive
COc1c2c(cc3c1C(CC(=O)/C=C/C1C(C)=CCCC1(C)C)[N+](C)(C)CC3)OCO2 (stereo not given)	22.6 µM	16.2 µM	inactive	inactive	inactive	inactive	inactive	inactive	inactive	inactive	inactive	inactive	inactive	inactive	inactive	inactive	inactive	Active	inactive	inactive

Source: ChEMBL document CHEMBL4819096, “Antibacterial activity of noscapine analogs” (Bioorg Med Chem Lett, 2021)
